# Assay results collected from several papers.
# Compare with care: the assays were run in different laboratories.
# Cell line: CAKI-1
# Read-out: cell growth or viability
SMILES,method,tested at,time,endpoint,value
COc1ccc(-c2ccc(-c3ccc(C(=N)N)nc3)s2)cc1Cl,,,,GI50,1740 nM
COc1ccc(C(=O)/C=C/c2cccc(Cl)c2Cl)cc1S(N)(=O)=O,SRB,10 µM,,inhibition,106%
COc1ccc(-c2ccc(-c3ccc(C(=N)N)nc3)s2)cc1,,,,GI50,1640 nM
COc1ccc(C(=O)/C=C/c2cc3c(cc2Br)OCO3)cc1S(N)(=O)=O,SRB,,48 h,GI50,4600 nM
CC(=O)OC[C@H]1O[C@@H]([S-])[C@H](OC(C)=O)[C@@H](OC(C)=O)[C@@H]1OC(C)=O.CCP(CC)CC.[Au+],resazurin,,,IC50,2290 nM
CC(C)C[C@H](NC(=O)[C@H](Cc1ccccc1)NC(=O)c1cnccn1)B(O)O,ATP luminescence,,,IC50,10 nM
Cc1cc(C)n(C(=S)[S][Au][PH](CCCCCC[PH]([Au][S]C(=S)n2nc(C)cc2C)(c2ccccc2)c2ccccc2)(c2ccccc2)c2ccccc2)n1,,,,GI50,2160 nM
O=C1Nc2ccccc2C1=NNc1nnc2n1N=C(c1ccccc1)CS2,SRB,10 µM,,inhibition,21%
S=C([S][Au-][P+](CCCCCC[P+]([Au-][S]C(=S)n1cccn1)(c1ccccc1)c1ccccc1)(c1ccccc1)c1ccccc1)n1cccn1,,,,GI50,7150 nM
[Cl-].[Cl-].[Ti+4].c1cc[cH-]c1.c1cc[cH-]c1,XTT,,24 h,IC50,> 200000 nM
COc1cc(Nc2nccc(-c3cnn4nc(OC)ccc34)n2)cc(C(F)(F)F)c1,ATP luminescence,,,IC50,310 nM
